One may read the IC50 as the midpoint of a concentration-inhibition curve.

For test [1], the system named is A549. Briefly: Cytotoxicity against human A549 cells after 48 hrs by MTT assay. It is filed as functional, cell-based. The gist of the method:
(§1)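 Cells seeded at 5000 to 10 000 per well, exposed to compounds at a range of concentrations for 48 h at 37 °C. MTT then added for 4 h at 37 °C under 5% CO2. Formazan dissolved in 10% SDS and absorbance read at 595 nm. Each concentration tested in triplicate. IC50 derived by the Reed and Muench method, with cisplatin as positive control.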
Background: Tetrazolium dyes change colour on reduction, which living cells bring about.

Test [2] concerns MCF7. Put plainly: Cytotoxicity against human MCF7 cells after 48 hrs by MTT assay. The class given is functional, cell-based. A digest of the protocol: as §1
Test [3] deals with SMMC-7721. Briefly: Cytotoxicity against human SMMC7721 cells after 48 hrs by MTT assay. The class given is functional, cell-based. The gist of the method: as §1
Test [4] deals with SW480. Put plainly: Cytotoxicity against human SW480 cells after 48 hrs by MTT assay. The class given is functional, cell-based. A digest of the protocol: as §1
Test [5] can be described thus: Cytotoxicity against human HL60 cells after 48 hrs by MTT assay. It is filed as functional, cell-based, HL-60. The gist of the method:
as §1

Setting [6] is: Homo sapiens, A549, 48 h, read-out: IC50.
The mark [7] stands for this setting: Homo sapiens, MCF7, 48 h, read-out: IC50.
[8] abbreviates: Homo sapiens, SMMC-7721, 48 h, read-out: IC50.
Where [9] appears, read: Homo sapiens, SW480, 48 h, read-out: IC50.
Setting [10] is: Homo sapiens, HL-60, 48 h, read-out: IC50.

As to `C=C1C(=O)[C@]23[C@H](O)[C@H]1CC[C@H]2[C@@]12C=N[C@@]3(O)[C@@H](O)[C@@H]1C(C)(C)CC[C@@H]2O`, the IC50 in test [1] (setting [6]), in test [2] (setting [7]), in test [3] (setting [8]), in test [4] (setting [9]) and in test [5] (setting [10]) was over 40 µM in each case.

On to `C=C1C(=O)OC2CC1C[C@H]1[C@@H]2[C@@]23C=NC1(O)[C@@H](O)[C@@H]2C(C)(C)CC[C@@H]3O`, for which the IC50 result in test [1] (a549), in test [2] (mcf7), in test [3] (smmc-7721), in test [4] (sw480) and in test [5] (hl-60) was “Not Active” each time.

For `C=C1C(=O)O[C@H]2C[C@@H]1C[C@H]1[C@@H]2[C@@]23C(OC)O[C@@]1(O)[C@@H](O)[C@@H]2C(C)(C)CC[C@@H]3O` (stereo not given in full), the IC50 entry in test [1] (a549), in test [2] (mcf7), in test [3] (smmc-7721), in test [4] (sw480) and in test [5] (hl-60) was “Active” each time.

Turning to `C=C1C(=O)[C@]23[C@H](O)[C@H]1CC[C@H]2[C@@]12CO[C@]3(O)[C@@H](O)[C@@H]1C(C)(C)CC[C@@H]2O` [ORIDONIN], the IC50 in test [1] (setting [6]), in test [2] (setting [7]), in test [3] (setting [8]), in test [4] (setting [9]) and in test [5] (setting [10]) was 7.2 µM each time.

Values taken from ChEMBL document CHEMBL3421599, “Diterpene alkaloids with an aza-ent-kaurane skeleton from Isodon rubescens” (J Nat Prod, 2015).
